Measurements pooled from the literature.
Cell line: MCF7
Read-out: cell growth or viability

With `CN(C)c1ccc(Nc2nc(-c3ccncc3)nc3c2CC(N)CC3)cc1` (stereo not drawn) the IC50 was 15.8 µM (MTT).
For `Cc1nc2ccc(-c3ccc(F)cc3F)cc2c(O)c1C(=O)O`, the IC50 was at least 100 µM (MTT; 48 h).
For `Fc1ccc2c(-c3nnc(Cc4ccccc4)[nH]3)nn(Cc3ccc(Cl)cc3Cl)c2c1`, the IC50 was 192 µM (48 h).
With `C/C(=N\C(=S)/N=C(\C)c1c(O)c2ccccc2oc1=O)c1c(O)c2ccccc2oc1=O` the IC50 was 7.59 µM (MTT; 48 h).
For `CC(=NNC(=O)c1cc(-c2ccccc2)n(-c2ccc(S(N)(=O)=O)cc2)n1)c1ccc(Br)cc1`, the IC50 was 35.4 µM (fluorescence; 48 h).
The IC50 of `Fc1ccc(NC(=S)N/N=C/c2cccc3cc4ccccc4nc23)cc1` is reported as over 50 µM (MTT; 48 h).
With `O=C1CS/C(=N\c2cc(C(F)(F)F)ccc2-c2nnc(N3C(=O)CS/C3=N\c3cc(O)cc(Br)c3)s2)N1c1cc(O)cc(Br)c1` the IC50 was 73.5 µM (MTT).
For `COc1cccc2c1C(=O)c1c(O)c3c(c(O)c1C2=O)C[C@@](O)(C(=O)CO)C[C@@H]3O[C@H]1C[C@H](N)[C@H](O)[C@H](C)O1`, the IC50 was 3.94 µM (MTT; 24 h).
With `CCOC(=O)c1c(C)nc2ccc(-c3ccc(F)cc3)cc2c1O` the IC50 was 11 µM (MTT; 48 h).
`Cc1ccc(NNc2nc3c(Cl)cc(Cl)cc3c(=O)n2-c2ccccc2)cc1` has an IC50 of over 200 µM (MTT; 48 h).
`COc1ccc2c(-c3nc(-c4ccccc4)no3)nn(Cc3ccncc3)c2c1` has an IC50 of 86.5 µM (48 h).
With `CO[C@H]1[C@H](O[C@H]([C@H]2O[C@@H](n3ccc(=O)[nH]c3=O)[C@H](O)[C@@H]2O)[C@H](NCCCNC(=O)[C@@H](NC(=O)[C@@H](NC(=O)N[C@H](C(=O)O)C(C)C)[C@@H]2CCN=C(N)N2)[C@@H](O)C(C)C)C(=O)O)O[C@H](CN)[C@H]1O` the IC50 was over 35 µM (WST-1).
For `CCCNC(=S)N/N=C/c1cccc2cc3ccccc3nc12`, the IC50 was 48.1 µM (MTT; 48 h).
With `COc1cccc2c1C(=O)c1c(O)c3c(c(O)c1C2=O)C[C@@](O)(C(=O)CO)C[C@@H]3O[C@H]1C[C@H](N)[C@H](O)[C@H](C)O1` the IC50 was 34.3 µM (MTT).
`O=[N+]([O-])c1ccc(O)c(C=NNc2ccc(C(F)(F)F)cc2)c1` gave an IC50 of 13 µM (MTT; 24 h).
`COc1ccccc1/C=N/N=C1\C(=O)Nc2ccccc21` gave an IC50 of 45.6 µg/mL (MTT; 24 h).
With `COc1cccc(NC(=S)N/N=C/c2cccc3cc4ccccc4nc23)c1` the IC50 was over 50 µM (MTT; 48 h).
`CCC(C(=O)N1C(=O)C(=Nc2ccc(Cl)cc2Br)c2ccccc21)c1ccccc1` (stereo not drawn) has an IC50 of 34.2 µM (MTT; 48 h).
`O=C1CS/C(=N\c2cc(C(F)(F)F)ccc2-c2nnc(N3C(=O)CS/C3=N\c3ccc(Cl)cc3)s2)N1c1ccc(Cl)cc1` gave an IC50 of 52.5 µM (MTT).
The IC50 of `CC(=O)c1nc2ccccc2n1Cc1cn([C@@H]2O[C@H](CO)[C@H](O)[C@H](O)[C@H]2O)nn1` is reported as 2.89 µM (LDH; 48 h).
The IC50 of `O=C1C(Cl)=C(n2cncn2)C(=O)c2ccccc21` is reported as 26.8 µg/mL (MTT; 24 h).
For `C(=N\Nc1cc(N/N=C/c2ccc3ccccc3n2)ncn1)/c1ccc2ccccc2n1`, the IC50 was 34.3 µM (MTT; 48 h).
With `CC(=O)O[C@H]1C(=O)[C@@]2(C)[C@H]([C@H](OC(=O)c3ccccc3)[C@]3(O)C[C@H](OC(=O)[C@H](O)[C@@H](NC(=O)c4ccccc4)c4ccccc4)C(C)=C1C3(C)C)[C@]1(OC(C)=O)CO[C@@H]1C[C@@H]2O` the IC50 was over 100 µM (MTT; 48 h).
`CC1CCC(C(C)C)C(OC2=C(Cl)C(=O)c3ccccc3C2=O)C1` (stereo not drawn) gave an IC50 of 21.9 µg/mL (MTT; 24 h).
`Cc1nc2ccc(-c3cccc(F)c3)cc2c(O)c1C(=O)O` has an IC50 of at least 100 µM (MTT; 48 h).
The IC50 of `COc1cccc2c1C(=O)c1c(O)c3c(c(O)c1C2=O)C[C@@](O)(C(=O)CO)C[C@@H]3O[C@H]1C[C@H](N)[C@H](O)[C@H](C)O1` is reported as 0.146 µM (96 h).
`O=C1CS/C(=N\c2cc(C(F)(F)F)ccc2-c2nnc(N3C(=O)CS/C3=N\c3ccc(F)c(O)c3)s2)N1c1ccc(F)c(O)c1` has an IC50 of 25.8 µM (MTT).
The IC50 of `C(=N\Nc1cc(N/N=C/c2ccc3ccccc3n2)nc(-c2ccccc2)n1)/c1ccc2ccccc2n1` is reported as 7.05 µM (MTT; 48 h).
`Cc1cccc(N=C2C(=O)N(Cc3cccc(Cl)c3)c3ccccc32)c1` gave an IC50 of 2.12 µM (MTT; 48 h).
`O=C(O)c1nn(Cc2ccc(Cl)cc2Cl)c2ccccc12` has an IC50 of 113 µM (48 h).
With `COc1ccc(N(Cc2csc(-c3ccc(C)cc3)n2)C(=O)CCCCCC(=O)NO)cc1` the IC50 was 3.31 µM (MTT; 72 h).
With `O=C(/C=C/c1ccc(F)cc1)c1nc2ccccc2n1Cc1cn([C@@H]2O[C@H](CO)[C@H](O)[C@H](O)[C@H]2O)nn1` the IC50 was 1.99 µM (LDH; 48 h).
`CC(C)c1cccc(C(C)C)c1N=C1C(=O)N(Cc2ccccc2)c2ccccc21` gave an IC50 of 12.6 µM (MTT; 48 h).
`O=[N+]([O-])c1cc(Br)c(O)c(C=NNc2ccc(C(F)(F)F)cc2)c1` gave an IC50 of 8 µM (MTT; 24 h).
`COc1cccc2c1C(=O)c1c(O)c3c(c(O)c1C2=O)C[C@@](O)(C(=O)CO)C[C@@H]3O[C@H]1C[C@H](N)[C@H](O)[C@H](C)O1` has an IC50 of 8.87 µM (MTT; 48 h).
`CC(C)c1cccc(C(C)C)c1N=C1C(=O)N(Cc2ccc(Br)cc2)c2ccccc21` gave an IC50 of 52.6 µM (MTT; 48 h).
`CN(C)C(=O)Nc1nc2c(Cl)cc(Cl)cc2c(=O)n1-c1ccccc1` gave an IC50 of over 200 µM (MTT; 48 h).
With `O=[N+]([O-])c1cc(Br)c(O)c(C=NNc2ccc(Br)cc2)c1` the IC50 was 9.23 µM (MTT; 24 h).
`O=C(NCc1ccc(OC(F)(F)F)cc1)c1cn(Cc2ccc(F)cc2)c2ccc(Oc3ccccc3)cc2c1=O` gave an IC50 of 343 µM (MTT; 24 h).
For `C[C@H]1[C@H](C)CC[C@]2(C)CC[C@]3(C)C(=CC(=O)[C@@H]4[C@@]5(C)CC[C@@H](O)[C@](C)(C(=O)NCc6cn(-c7ccc(Br)cc7)nn6)[C@@H]5CC[C@]43C)[C@H]12`, the IC50 was 75.1 µM (MTT; 24 h).
`NNc1nc2c(Cl)cc(Cl)cc2c(=O)n1-c1ccc(Cl)cc1` gave an IC50 of over 200 µM (MTT; 48 h).
`FC(F)(F)c1ccc(-c2nnc(-c3nn(Cc4ccc(Cl)cc4Cl)c4ccccc34)o2)cc1` gave an IC50 of 71.1 µM (48 h).
`Cc1cccc(N=C2C(=O)Nc3ccccc32)c1` gave an IC50 of 73.4 µM (MTT; 48 h).
For `CC(=O)OC[C@H]1O[C@@H](n2cc(Cn3c(C(=O)/C=C/c4ccc(F)cc4)nc4ccccc43)nn2)[C@H](OC(C)=O)[C@@H](OC(C)=O)[C@H]1OC(C)=O`, the IC50 was 2.48 µM (LDH; 48 h).
The IC50 of `Cc1nnc(-c2nn(Cc3ccc(Cl)cc3Cl)c3ccccc23)o1` is reported as 19.8 µM (48 h).
`C[C@H]1[C@H](C)CC[C@]2(C)CC[C@]3(C)C(=CC(=O)[C@@H]4[C@@]5(C)CC[C@@H](O)[C@](C)(C(=O)NCc6cn(-c7cccc(Br)c7)nn6)[C@@H]5CC[C@]43C)[C@H]12` gave an IC50 of 67 µM (MTT; 24 h).
For `CCc1ccc(N=C2C(=O)Nc3ccccc32)cc1`, the IC50 was 51.7 µM (MTT; 48 h).
For `C/C(=N\C(=O)/N=C(\C)c1c(O)c2ccccc2oc1=O)c1c(O)c2ccccc2oc1=O`, the IC50 was 14.6 µM (MTT; 48 h).
`Cc1ccc(CN2C(=O)C(=Nc3c(C(C)C)cccc3C(C)C)c3ccccc32)cc1` gave an IC50 of 53.1 µM (MTT; 48 h).
`O=c1c2cc(Cl)cc(Cl)c2nc(NNc2cccc(Cl)c2)n1-c1ccccc1` gave an IC50 of over 200 µM (MTT; 48 h).
`CCOC(=O)C(=CNc1ccc(Oc2ccccc2)cc1)C(=O)OCC` gave an IC50 of 102 µM (MTT; 24 h).
`O=C(C=Cc1cccs1)c1ccc(OCCOc2ccc(C(=O)C=Cc3cccs3)cc2)cc1` has an IC50 of 7.87 µM (MTT; 48 h).
The IC50 of `COc1cc(N=C2C(=O)N(Cc3ccccc3)c3ccccc32)cc(OC)c1` is reported as 0.56 µM (MTT; 48 h).
With `NS(=O)(=O)c1ccc(-n2nc(C(=O)NN=Cc3ccccc3O)cc2-c2ccccc2)cc1` the IC50 was 18 µM (fluorescence; 48 h).
